Data from ChEMBL document CHEMBL1139367, “A novel histone acetyltransferase inhibitor modulating Gcn5 network: cyclopentylidene-[4-(4'-chlorophenyl)thiazol-2-yl)hydrazone” (2009).
Activity calls are given as the source filed them. The calls are words filed in the database; no cut-off is given here.

What was measured:
Saccharomyces cerevisiae [1] = experiment: Inhibition of histone H3 acetylation at H3-AcK14 site in wild type Saccharomyces cerevisiae S288C at 0.8 mM after 24 hrs at 28 degC by hybridization assay; type: functional, organism-based
Procedure, shortened: (§1)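 Wild-type S288c yeast grown 24 h at 28 °C in YEPD with 1% DMSO, with or without compound added to the medium. Bulk proteins were extracted by an alkaline protocol, run on 15% SDS-PAGE and blotted. Blots were probed for acetylated H3, H4 and H3-K14Ac, with ECL detection. Signals were normalized to Ada2p and quantified densitometrically.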

Saccharomyces cerevisiae [2] = experiment: Growth inhibition of Saccharomyces cerevisiae SB0-deltabr mutant at 0.2 to 1 mM after 48 hrs at 28 degC by growth spot assay; type: functional, organism-based
Procedure, shortened: (§2)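 Exponentially growing yeast cells at 0.2 OD/mL were serially diluted 1/5. They were spotted on solid YEPD (2% agar) containing 1% DMSO, with compound added from a 100 mM DMSO stock at increasing concentrations. Plates were incubated at 28 °C. Each mutant was compared with its isogenic wild type (S288c, YMK986 or SB819).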

[3] = biological target: Histone acetyltransferase KAT2A (Homo sapiens) (UniProt Q92830); experiment: Inhibition of human recombinant Gcn5 assessed as reduction in acetylated histone H3 level at 0.8 mM by Western blot analysis
Histone acetyltransferase KAT2A (Homo sapiens), sequence (Q92830 2-837 limits assumed): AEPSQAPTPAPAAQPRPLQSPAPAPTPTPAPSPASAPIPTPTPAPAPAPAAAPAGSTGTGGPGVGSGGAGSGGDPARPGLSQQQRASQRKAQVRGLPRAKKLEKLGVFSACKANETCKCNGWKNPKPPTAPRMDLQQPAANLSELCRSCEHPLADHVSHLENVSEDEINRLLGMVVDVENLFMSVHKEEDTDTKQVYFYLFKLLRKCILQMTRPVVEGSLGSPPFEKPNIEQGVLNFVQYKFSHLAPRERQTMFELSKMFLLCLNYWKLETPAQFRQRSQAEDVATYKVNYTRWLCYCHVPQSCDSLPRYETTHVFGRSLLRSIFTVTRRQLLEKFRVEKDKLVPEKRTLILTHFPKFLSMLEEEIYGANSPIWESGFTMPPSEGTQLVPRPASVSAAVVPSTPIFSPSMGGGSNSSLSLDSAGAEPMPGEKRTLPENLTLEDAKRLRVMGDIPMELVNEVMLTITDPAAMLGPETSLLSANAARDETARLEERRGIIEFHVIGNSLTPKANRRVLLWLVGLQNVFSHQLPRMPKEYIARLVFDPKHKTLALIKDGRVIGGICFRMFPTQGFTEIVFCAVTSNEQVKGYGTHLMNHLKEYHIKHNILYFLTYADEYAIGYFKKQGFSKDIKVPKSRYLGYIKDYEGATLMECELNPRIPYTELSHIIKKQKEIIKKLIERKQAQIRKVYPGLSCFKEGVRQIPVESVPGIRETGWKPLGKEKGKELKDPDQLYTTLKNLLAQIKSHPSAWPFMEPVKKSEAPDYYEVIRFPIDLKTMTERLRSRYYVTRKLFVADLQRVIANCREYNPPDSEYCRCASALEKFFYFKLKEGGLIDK
Procedure, shortened: (§3)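 Tube reaction of human recombinant Gcn5 (50 ng) with 1 mM acetyl-CoA and histone H3 (100 or 200 ng). Buffer: 50 mM Tris-HCl pH 8.0, 0.1 mM EDTA, 50 mM KCl, 1 mM DTT, 5% glycerol. Incubated 1 h at 28 °C with or without compound, then 15% SDS-PAGE and blotting. Blots were probed serially with anti-acetyl-lysine and anti-acetyl-H3 antibodies.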

Saccharomyces cerevisiae [4] = experiment: Growth inhibition of Saccharomyces cerevisiae gcn5delta mutant at 0.2 to 1 mM after 48 hrs at 28 degC by growth spot assay; type: functional, organism-based; procedure, shortened: as §2
Saccharomyces cerevisiae [5] = experiment: Inhibition of global histone H3 acetylation in Saccharomyces cerevisiae gcn5delta mutant at 0.8 mM after 24 hrs at 28 degC by hybridization assay; type: functional, organism-based
Saccharomyces cerevisiae [6] = experiment: Decrease in global histone H3 acetylation in wild type Saccharomyces cerevisiae S288C at 0.8 mM after 24 hrs at 28 degC by hybridization assay; type: functional; parameters: scale not given: the % may be the effect or the level left; procedure, shortened: as §1
Saccharomyces cerevisiae [7] = experiment: Growth inhibition of Saccharomyces cerevisiae gcn5E173H mutant at 0.2 to 1 mM after 48 hrs at 28 degC by growth spot assay; type: functional, organism-based; procedure, shortened: as §2
Saccharomyces cerevisiae [8] = experiment: Inhibition of histone H3 acetylation at H3-AcK14 site in Saccharomyces cerevisiae gcn5delta mutant at 0.8 mM after 24 hrs at 28 degC by hybridization assay; type: functional, organism-based
[9] = biological target: Histone acetyltransferase KAT2A (Homo sapiens) (UniProt Q92830); experiment: Inhibition of human recombinant Gcn5 assessed as reduction in acetylated histone H3 level at 0.8 mM by Western blot analysis in presence of 200 ng histone H3; procedure, shortened: as §3
Saccharomyces cerevisiae [10] = experiment: Growth inhibition of wild type wild type Saccharomyces cerevisiae SB819 at 0.2 to 1 mM after 48 hrs at 28 degC by growth spot assay; type: functional, organism-based; procedure, shortened: as §2
[11] = biological target: Histone acetyltransferase KAT2A (Homo sapiens) (UniProt Q92830); experiment: Inhibition of human recombinant Gcn5 assessed as reduction in acetylated histone H3 level at 0.8 mM by Western blot analysis in presence of increased concentration of acetyl-CoA
Saccharomyces cerevisiae [12] = experiment: Reduction of global histone H4 acetylation in wild type Saccharomyces cerevisiae S288C at 0.8 mM after 24 hrs at 28 degC by hybridization assay; type: functional, organism-based; procedure, shortened: as §1
[13] = biological target: Histone acetyltransferase KAT2A (Homo sapiens) (UniProt Q92830); experiment: Inhibition of human recombinant Gcn5 assessed as reduction in acetylated histone H3 level at 0.2 mM by Western blot analysis in presence of histone H3; procedure, shortened: as §3
[14] = biological target: Histone acetyltransferase KAT2A (Homo sapiens) (UniProt Q92830); experiment: Inhibition of human recombinant Gcn5 assessed as reduction in acetylated histone H3 level at 0.2 mM by Western blot analysis; procedure, shortened: as §3

SMILES | Activity (Saccharomyces cerevisiae [1]) | Activity (Saccharomyces cerevisiae [2]) | Activity [3] | Activity (Saccharomyces cerevisiae [4]) | Activity (Saccharomyces cerevisiae [5]) | Activity (Saccharomyces cerevisiae [6]) | Activity (Saccharomyces cerevisiae [7]) | Activity (Saccharomyces cerevisiae [8]) | Activity [9] | Activity (Saccharomyces cerevisiae [10]) | Activity [11] | Activity (Saccharomyces cerevisiae [12]) | Activity [13] | Activity [14]
Clc1ccc(-c2csc(NN=C3CCCC3)n2)cc1 | Active | inactive | Active | Active | Active | 30% | Active | Active | inactive | inactive | Active | inactive | – | –
C=CC/C=C\C/C=C\CCCCCCCc1cccc(O)c1C(=O)O | – | – | – | – | – | – | – | – | – | – | – | – | Active | Active
